Screens deposited in PubChem by several laboratories.
TbMetRS inhib: Trypanosoma brucei MetRS inhibition; purified T. brucei MetRS, ATP depletion, Kinase-Glo luminescence; actives 0.4% (n = 360,000); inhibition, % at 11.9 µM;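 active = inhibition above a per-plate cutoff of the control wells' mean inhibition plus 3 SD, cut at about 5.5% in these data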;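 note: 0% = DMSO wells median and 100% = median of wells with control inhibitor compound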
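assay system = parasite MetRS enzyme | timing = 15 min preincubation, 2 h reaction, all 25 °C | evaluation = percent inhibition relative to median high and low control wells | medium = HEPES buffer containing pyrophosphatase, BSA, spermine, DTT | compound = single dose, 11.9 µM final nominal, 0.9% final DMSO | detection = Kinase-Glo luminescence, ATP depletion format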
MC4R antag cAMP: human MC4R antagonism in cAMP assay; MC4R-expressing cells, MTII-stimulated cAMP, LANCE TR-FRET; inhibition, % at 6.5 µM; actives 0.48% (n = 360,000); AID 540295;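 active = inhibition above its plate's cutoff, the mean of tested wells on that plate plus 3 SD, cut at about 29% in these data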;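 note: 0% = Melanotan II alone and 100% = Melanotan II plus saturating MCL0020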
Target sequence (P32245 whole entry, looked up): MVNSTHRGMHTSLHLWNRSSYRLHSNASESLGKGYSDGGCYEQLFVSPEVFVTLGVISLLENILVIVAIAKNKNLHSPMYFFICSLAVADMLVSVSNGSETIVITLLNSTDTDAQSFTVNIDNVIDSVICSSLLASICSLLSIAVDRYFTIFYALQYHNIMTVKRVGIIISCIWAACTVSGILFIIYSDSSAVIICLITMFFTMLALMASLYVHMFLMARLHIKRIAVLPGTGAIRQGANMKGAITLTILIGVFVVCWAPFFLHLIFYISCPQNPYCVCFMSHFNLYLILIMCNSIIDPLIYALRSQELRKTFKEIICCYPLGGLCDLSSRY
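System: U2OS cells stably expressing human melanocortin 4 receptor (MC4R). Reagent: Melanotan II challenge after compound preincubation. Doses: 6.5 µM. Times: 30-min compound, 1-h challenge, 1-h detection, room temperature. Measured by: TR-FRET with Eu-cAMP and labeled anti-cAMP, 671 nm. Replicates: singlicate.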
MC4R barr agon: activates human MC4R beta-arrestin recruitment | P32245 | actives 0.98% (n = 360,000) | activation, % at 8.9 µM | AID 540308 | U2OS MC4R beta-arrestin complementation, luminescence; percent of melanotan II response, DMSO zero;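 active = activation above a per-plate cutoff, the mean activation of sample wells on that plate plus 3 SD, cut at about 8% in these data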
A1 inh: inhibitors of the anti-apoptotic protein A1, read as caspase activation. MEF A1-2A-BIM cells, Caspase-Glo 3/7 luminescence, 3 h; percent of clofoctol response, vehicle zero. caspase activation, % (concentration not given with the values). actives 0.066% (n = 330,000);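 active = over half of replicate activation scores above 10%, or exactly half above 10 with the replicate mean above 10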
NLRP3 yeast inh: inhibitors of NALP3 inflammasome in yeast. inhibition, % at 10 µM. Yeast reconstituted NLRP3/ASC/caspase-1, beta-gal luminescence, 24 h. actives 0.39% (n = 330,000). AID 2825;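 active = inhibition of 50% or more; inactive = inhibition below 50%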;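 note: plate controls were induced DMSO wells for no effect and uninduced yeast grown without galactose for full effect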
NALP1 yeast inh: blocks the NALP1 inflammasome reconstituted in yeast. S. cerevisiae NALP1/ASC/caspase-1 growth, X-gal OD620, 72 h. inhibition, % at 10 µM. actives 0.61% (n = 280,000). AID 2071; in the data active = inhibition mostly above about 24%, no sharp cut-off; inactive = mostly below about 32%
Numbers without * were called inactive. Most compounds without a hit are left out; they make up all but 2.5% or so of the library.

For COc1ccc(NC(=O)C(=O)N/N=C\c2ccc(CNC(=O)C(=O)Nc3ccc(C)c(C)c3)o2)c(OC)c1 the results were A1 inh 24*, NLRP3 yeast inh 6 and NALP1 yeast inh 18.
CCCn1c(N2CCN(CC(=O)c3c(C)n(C)c4ccccc34)CC2)nc2c1c(=O)[nH]c(=O)n2C was read as TbMetRS inhib -1, MC4R antag cAMP 2, MC4R barr agon -1, A1 inh 0, NLRP3 yeast inh 13 and NALP1 yeast inh 8.
For N#Cc1ccc(-c2ccc(OCC(=O)NCCc3ccccc3)cc2)cc1 the results were TbMetRS inhib 0, MC4R antag cAMP 2, MC4R barr agon 9.1*, A1 inh -1, NLRP3 yeast inh 20 and NALP1 yeast inh 25.
Screening C=C(C)COc1ccc(-c2[nH]ncc2Oc2ccccc2OC)c(O)c1 returned TbMetRS inhib 0, MC4R antag cAMP 17, MC4R barr agon 8.9*, A1 inh 1, NLRP3 yeast inh 15 and NALP1 yeast inh 9.
COC(=O)CC(N)c1ccc(OC)c2ccccc12 (centres undefined) was read as TbMetRS inhib 0, MC4R antag cAMP -4, MC4R barr agon -1, A1 inh -1, NLRP3 yeast inh 25 and NALP1 yeast inh 36*.
For COC(=O)c1ccc(NC(=O)Cc2ccc(C)cc2)cc1 the results were TbMetRS inhib 0, MC4R antag cAMP 2, MC4R barr agon -1, A1 inh 0, NLRP3 yeast inh 1 and NALP1 yeast inh 35*.
Screening O=C(NCc1ccccn1)c1ccc(Cn2c(=S)[nH]c3ccc(Br)cc3c2=O)cc1 returned TbMetRS inhib 0, MC4R antag cAMP 12, MC4R barr agon 0, A1 inh -1, NLRP3 yeast inh 5 and NALP1 yeast inh -9.
`O=C1C=CC(=O)N1c1ccccc1N1C(=O)C=CC1=O` gave TbMetRS inhib 0, MC4R antag cAMP 37* and MC4R barr agon -4.
Screening Cc1c(-c2ccc(F)cc2)nc(N)c(C#N)c1-c1cccnc1 returned TbMetRS inhib -1, MC4R antag cAMP 10, MC4R barr agon 1, A1 inh 1, NLRP3 yeast inh -1 and NALP1 yeast inh 3.
CSc1ncnc2c1ncn2CCCNCCc1ccccn1 was read as TbMetRS inhib -1, MC4R antag cAMP 11 and MC4R barr agon 0.
CCCCNC(=O)c1cc2c(=O)n3cccc(C)c3nc2s1 was read as TbMetRS inhib -1, MC4R antag cAMP -2, MC4R barr agon -2, A1 inh -9, NLRP3 yeast inh 31 and NALP1 yeast inh 3.
Screening CNC(CC(=O)c1ccc([N+](=O)[O-])cc1)C(Cl)(Cl)Cl (centres undefined) returned TbMetRS inhib 0, MC4R antag cAMP 4, MC4R barr agon -3, A1 inh 3 and NALP1 yeast inh 115*.
CC1CCCCN1S(=O)(=O)c1ccc(C(=O)N(CCCN(C)C)c2nc3ccc(Br)cc3s2)cc1 (centres undefined) was read as TbMetRS inhib 0, MC4R antag cAMP 7, MC4R barr agon 8.8*, A1 inh 2, NLRP3 yeast inh 10 and NALP1 yeast inh 13.
CC(=O)Cc1cc(O)c2ccccc2c1OC(=O)c1ccc(Br)cc1 was read as TbMetRS inhib -1, MC4R antag cAMP -1, MC4R barr agon 17*, A1 inh 0, NLRP3 yeast inh 10 and NALP1 yeast inh -2.
Screening CCC(=O)n1nc(-c2ccc(OC)cc2)nc1N returned TbMetRS inhib -1, MC4R antag cAMP 1, MC4R barr agon -1, A1 inh 1, NLRP3 yeast inh 6 and NALP1 yeast inh 24*.
For Cc1ccc([N+](=O)[O-])cc1NC(=O)CCc1ccccc1 the results were TbMetRS inhib -1, MC4R antag cAMP -2, MC4R barr agon 0, A1 inh -1, NLRP3 yeast inh 12 and NALP1 yeast inh -1.
Screening CC(=O)Nc1cc(-c2ccccc2F)cn2c(-c3ccccc3)cnc12 returned TbMetRS inhib 0, MC4R antag cAMP 10 and MC4R barr agon 8.3*.
For CCOC(=O)c1c(C)[nH]c(C)c1C(=O)COC(=O)COc1ccc(Cl)c(C)c1 the results were TbMetRS inhib 0, MC4R antag cAMP 3, MC4R barr agon 1 and NLRP3 yeast inh 20.
Cc1ccc(CONS(=O)(=O)c2cc(C)ccc2C)cc1 was read as TbMetRS inhib -1, MC4R antag cAMP -3, MC4R barr agon 8.2*, A1 inh 0 and NLRP3 yeast inh 36.
For Cc1cc(Cl)ccc1OCC(=O)N[C@@H](Cc1ccccc1)c1nc2ccccc2[nH]1 the results were TbMetRS inhib -1, MC4R antag cAMP 4, MC4R barr agon 13*, A1 inh 0, NLRP3 yeast inh 1 and NALP1 yeast inh 5.
Screening COCCN1Cc2cccc(C(=O)Nc3cc(OC)ccc3OC)c2C1=O returned TbMetRS inhib 0, MC4R antag cAMP 3, MC4R barr agon 1, A1 inh -1, NLRP3 yeast inh 15 and NALP1 yeast inh 28*.
`COc1ccc(CCNC(=O)CCn2c(=O)c3cccn3c3cccnc32)cc1OC` gave TbMetRS inhib 0, MC4R antag cAMP -3, MC4R barr agon -3, A1 inh -1, NLRP3 yeast inh 3 and NALP1 yeast inh 0.
For C[C@H](CO)N1C[C@H](C)[C@@H](CN(C)C(=O)c2cnccn2)Oc2cc(C#CCC3CCCC3)ccc2S1(=O)=O the results were TbMetRS inhib 0, MC4R antag cAMP -5 and MC4R barr agon -1.
`O=C(/C(=C/c1ccc(Cl)cc1)c1nc2ccccc2[nH]1)c1cccs1` gave TbMetRS inhib 0, MC4R antag cAMP 9, MC4R barr agon -2, A1 inh 2, NLRP3 yeast inh 50 and NALP1 yeast inh 16.
`Cc1cccc(-n2ncc3c(N4CC(C)CC(C)C4)ncnc32)c1` (centres undefined) gave TbMetRS inhib 0, MC4R antag cAMP -2, MC4R barr agon 8.4*, A1 inh 0, NLRP3 yeast inh 25 and NALP1 yeast inh -29.
Screening COc1ccc(C(CCNCc2ccccc2)c2ccc(F)cc2)cc1 (centres undefined) returned TbMetRS inhib 0, MC4R antag cAMP 3, MC4R barr agon 1, A1 inh 0, NLRP3 yeast inh 30 and NALP1 yeast inh 31.
`Cc1cc(C)c2nc(N(CCCN(C)C)C(=O)c3ccc4c(c3)OCCO4)sc2c1` gave TbMetRS inhib -1, MC4R antag cAMP 0, MC4R barr agon 8.4*, A1 inh 0 and NLRP3 yeast inh 36.
For O=c1oc(Nc2cccc(F)c2)nc2ccccc12 the results were TbMetRS inhib 0, MC4R antag cAMP -21, MC4R barr agon -3, A1 inh -8, NLRP3 yeast inh 2 and NALP1 yeast inh 17.
